Assay outcomes deposited in PubChem BioAssay by Broad Institute.
IDH1 R132H inh: inhibitors of human IDH1 R132H. O75874. IDH1 R132H reductase, diaphorase/resazurin fluorescence, 60 min. inhibition, % at 10 µM. 0.18% of 70,000 active. AID 624101; in the data active = inhibition above about 34%; inconclusive = no clear call, values can overlap the other calls; inactive = below about 11%
Target sequence (O75874 whole entry R132H): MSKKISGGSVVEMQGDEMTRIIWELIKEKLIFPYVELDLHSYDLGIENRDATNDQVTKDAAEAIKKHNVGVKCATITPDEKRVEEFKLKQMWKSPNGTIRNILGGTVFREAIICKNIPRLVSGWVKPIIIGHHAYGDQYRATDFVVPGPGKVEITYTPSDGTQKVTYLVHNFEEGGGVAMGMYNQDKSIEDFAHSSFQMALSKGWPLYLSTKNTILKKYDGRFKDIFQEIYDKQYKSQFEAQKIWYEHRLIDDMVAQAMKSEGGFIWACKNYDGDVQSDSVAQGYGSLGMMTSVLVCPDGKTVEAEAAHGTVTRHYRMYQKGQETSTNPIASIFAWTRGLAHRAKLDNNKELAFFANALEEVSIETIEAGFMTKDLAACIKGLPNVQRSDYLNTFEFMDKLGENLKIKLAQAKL
GASC1 inh: KDM4C (human) demethylase inhibition; Q9H3R0; GST-KDM4C 2-372, H3K9me3 peptide, LANCE TR-FRET; AID 720574; inhibition, % at 12.5 µM; 0.15% of 96,000 active;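 active = mean replicate inhibition above about 25%, with at least 55% of replicates also reaching it, limit read from the data, passing the limit was not always enough; inconclusive = only one of those two conditions met; inactive = neither condition met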
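System: N-terminal GST-fused human GASC-1 (KDM4C) fragment, residues 2-372 / Amount: 10 nM GST-KDM4C in enzyme reaction / Also added: H3K9me3 peptide with Fe(II)/2OG / Times: 30 min demethylation and 1 h detection at room temperature / Signal: LANCE TR-FRET / Read-out basis: Fall in 671/618 emission ratio as inhibition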
T cruzi growth-1: inhibitors of T. cruzi proliferation; 5.9% of 77,000 active; T. cruzi beta-gal in NIH3T3, GalScreen luminescence, 90 h; inhibition, % at 8.34 µM;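 active = mean inhibition above about 93%, with at least 55% of replicates each passing it, limit read from the data, passing the limit was not always enough; inconclusive = only one of those two conditions holds; inactive = neither condition holds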
Pf Dd2 growth: inhibitors of Plasmodium falciparum Dd2 growth; P. falciparum Dd2 growth, SYBR Green, 72 h; stronger effect = lower value; activity change, % at 10 µM; 2.3% of 94,000 active; AID 1159554; in the data active = activity change below about -80%; inconclusive = no clear call, values can overlap the other calls
T cruzi growth-2: inhibitors of T. cruzi proliferation; shares compounds with T cruzi growth-1; T. cruzi beta-gal in NIH3T3, GalScreen luminescence, 90 h; inhibition, % at 8.35 µM; 72% of 5,600 active;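 active = mean replicate inhibition above about 95% and at least 55% of replicates individually reaching it, limit read from the data; inconclusive = only one of the two criteria is met; inactive = neither criterion is met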
T cruzi growth-3: blocks T. cruzi growth in NIH3T3 host cells; shares compounds with T cruzi growth-1; inhibition, % at 2.09 µM; 21% of 5,600 active; T. cruzi beta-gal in NIH3T3, GalScreen luminescence, 90 h;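 active = mean inhibition above about 95%, with at least 55% of replicates also reaching it, limit read from the data; inconclusive = meets just one of the two conditions; inactive = meets neither condition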
3T3 cytotox: kills mouse NIH/3T3 fibroblasts; shares compounds with T cruzi growth-1; NIH/3T3 viability, CellTiter-Glo ATP luminescence, 90 h; cytotoxicity (signal decrease), % at 8.35 µM; 14% of 5,600 active;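 active = mean signal decrease across replicates above about 35% based on untreated-well scatter, with enough replicates individually passing, limit read from the data; inconclusive = no rule stated though some were filed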
3T3 cytotox 2: NIH/3T3 (mouse) viability loss; shares compounds with T cruzi growth-1; NIH/3T3 viability, CellTiter-Glo ATP luminescence, 90 h; inhibition, % at 24.9 µM; 56% of 5,600 active; AID 651744;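 active = mean loss of cell viability signal at or above a set limit, and enough replicates individually reaching it; inconclusive = meets only the mean limit or only the replicate share; inactive = meets neither condition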
A number is an active result. The list is not random: actives were taken first. Their share in the collection is about 5.9%.

For C/C=C/c1ccc([C@H]2[C@@H](C#N)N(c3ncc(CC)s3)[C@@H]2CO)cc1 the results were T cruzi growth-1 99, Pf Dd2 growth inactive, T cruzi growth-2 102, T cruzi growth-3 inactive, 3T3 cytotox inactive and 3T3 cytotox 2 inactive.
CCn1c(SCC(=O)Nc2ccc(C(N)=O)cc2)nnc1-c1ccc(F)cc1 was read as IDH1 R132H inh inactive.
Cc1ccccc1S(=O)(=O)N1CCCCN2[C@H](C1)[C@@H](c1ccc(-c3cccnc3)cc1)[C@@H]2CO was read as GASC1 inh inactive, T cruzi growth-1 inactive and Pf Dd2 growth inactive.
Screening COC(=O)c1ccc(/C=N/NC(=O)c2ccc(C(=O)NO)cc2)cc1 returned IDH1 R132H inh inactive.
Screening Cc1ccc(-c2ccc([C@H]3[C@@H](CO)N4CCCCN(S(=O)(=O)c5ccccc5C)C[C@@H]34)cc2)cc1 returned GASC1 inh inactive, T cruzi growth-1 inactive and Pf Dd2 growth inactive.
For C[C@@H]1CN([C@@H](C)CO)S(=O)(=O)c2ccc(C3=CCCCC3)cc2O[C@@H]1CN(C)S(=O)(=O)c1ccc(F)cc1 the results were GASC1 inh inactive, T cruzi growth-1 120.5, Pf Dd2 growth inactive, T cruzi growth-2 97.8, T cruzi growth-3 inactive, 3T3 cytotox inactive and 3T3 cytotox 2 74.8.
CC(C)CC#Cc1ccc2c(c1)O[C@@H](CN(C)C(=O)NC1CCCC1)[C@H](C)CN([C@@H](C)CO)S2(=O)=O was read as IDH1 R132H inh inactive, GASC1 inh inactive, T cruzi growth-1 118.1, Pf Dd2 growth inactive, T cruzi growth-2 100.4, T cruzi growth-3 inactive, 3T3 cytotox inactive and 3T3 cytotox 2 inactive.
For COc1cc(CNC23CC4CC(CC(C4)C2)C3)ccc1OCC(N)=O the results were IDH1 R132H inh inactive.
For CC(C)NC(=O)N(C)C[C@H]1Oc2cc(-c3ccncc3)ccc2S(=O)(=O)N([C@@H](C)CO)C[C@H]1C the results were IDH1 R132H inh inactive, GASC1 inh inactive, T cruzi growth-1 inconclusive, Pf Dd2 growth inactive, T cruzi growth-2 inactive, T cruzi growth-3 inactive, 3T3 cytotox inactive and 3T3 cytotox 2 inactive.
O=C(COc1ccc(Br)cc1)Nc1cccc(-c2nc3cc(Cl)ccc3o2)c1 was read as IDH1 R132H inh inactive.
Screening O=C(Cc1ccccc1)N1CC[C@H]2[C@H](CO)Nc3ccc(-c4cccc(F)c4)cc3[C@H]21 returned GASC1 inh inactive, T cruzi growth-1 inactive and Pf Dd2 growth inactive.
CN(C)C(=O)c1cccc(-c2ccc3c(c2)[C@@H]2[C@@H](CCN2C(=O)c2ccccc2F)[C@H](CO)N3)c1 was read as GASC1 inh inactive, T cruzi growth-1 101.3, Pf Dd2 growth inactive, T cruzi growth-2 100.7, T cruzi growth-3 inactive, 3T3 cytotox inactive and 3T3 cytotox 2 inactive.
CC(C)CC#Cc1ccc2c(c1)O[C@H](CN(C)C(=O)Cc1ccncc1)[C@@H](C)CN([C@H](C)CO)S2(=O)=O was read as IDH1 R132H inh inactive, GASC1 inh inactive, T cruzi growth-1 inconclusive, Pf Dd2 growth inactive, T cruzi growth-2 101, T cruzi growth-3 inactive, 3T3 cytotox inactive and 3T3 cytotox 2 inactive.
Screening C[C@@H]1CCCCO[C@@H](CN(C)Cc2ccc(C(F)(F)F)cc2)[C@H](C)CN([C@@H](C)CO)C(=O)c2cc(NS(=O)(=O)c3cccs3)ccc2O1 returned GASC1 inh inactive, T cruzi growth-1 112.5, Pf Dd2 growth inactive, T cruzi growth-2 103.0, T cruzi growth-3 99.1, 3T3 cytotox inconclusive and 3T3 cytotox 2 105.6.
`C[C@@H]1CN([C@@H](C)CO)S(=O)(=O)c2ccc(C#CC3CC3)cc2O[C@H]1CN(C)C(=O)C1CCCCC1` gave GASC1 inh inactive, T cruzi growth-1 inconclusive, Pf Dd2 growth inactive, T cruzi growth-2 105, T cruzi growth-3 inactive, 3T3 cytotox 38 and 3T3 cytotox 2 29.
